Rows were chosen to be rich in hits. Some 4.1% of all compounds tested hit in one or more screens of this group.
MEKK2 mut-MEK5: signal of MEK5 binding to mutant human MEKK2 PB1 domain | bead flow cytometry, Alexa488-MEK5 binding to MEKK2 mutant | percent response, % at 10 µM | 290,000 tested, 0.35% active; in the data active = percent response above about 24%, passing the limit was not always enough
MEKK3 PB1 HTS: modulators (inhibitors or enhancers) of MEK5 binding to human MEKK3 PB1 domain | Q99759 | bead-based flow cytometry, Alexa488-MEK5 binding to MEKK3; actives lie on both sides; 0 = blocked by unlabeled MEK5, 100 = vehicle | binding response (% of control), % at 10 µM | 290,000 tested, 1.4% active;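 active = binding response more than 3 SD above or below the average of its plate-row segment, actives on both sides; inconclusive = wells at one plate position flagged as instrument error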;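 also: Alexa488 bead fluorescence after subtracting the streptavidin-only scavenger bead signal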
Target sequence (Q99759 whole entry, looked up, the tested form may be a part): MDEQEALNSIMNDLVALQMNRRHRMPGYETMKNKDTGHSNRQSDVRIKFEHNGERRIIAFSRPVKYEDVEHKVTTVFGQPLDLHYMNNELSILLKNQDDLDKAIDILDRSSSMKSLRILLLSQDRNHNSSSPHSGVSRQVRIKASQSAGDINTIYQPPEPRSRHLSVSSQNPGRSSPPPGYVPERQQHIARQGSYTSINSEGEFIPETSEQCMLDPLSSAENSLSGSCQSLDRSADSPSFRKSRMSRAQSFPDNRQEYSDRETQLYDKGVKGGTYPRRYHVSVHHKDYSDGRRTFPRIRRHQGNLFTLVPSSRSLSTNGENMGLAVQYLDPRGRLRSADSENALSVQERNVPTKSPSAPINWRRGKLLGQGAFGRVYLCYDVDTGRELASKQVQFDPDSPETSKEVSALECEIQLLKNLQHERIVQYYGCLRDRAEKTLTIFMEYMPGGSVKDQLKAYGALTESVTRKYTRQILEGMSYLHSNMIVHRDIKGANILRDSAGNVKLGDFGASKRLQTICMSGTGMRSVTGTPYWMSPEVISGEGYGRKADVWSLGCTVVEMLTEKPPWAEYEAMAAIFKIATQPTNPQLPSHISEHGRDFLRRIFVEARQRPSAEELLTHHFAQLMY
MEKK2wt PB1 HTS: raises or lowers MEK5 binding to wildtype human MEKK2 PB1 domain; binding response (% of control), % at 10 µM; 290,000 tested, 1.1% active; Q9Y2U5; bead flow cytometry, Alexa488-MEK5 binding to MEKK2 WT; actives lie on both sides; in the data active = binding response below about 67% or above about 130%; inconclusive = no clear call, values can overlap the other calls; inactive = in between
HCV NS3 hel inh: blocks Hepatitis C virus NS3 helicase unwinding; NS3 helicase DNA unwinding, Cy5 molecular beacon fluorescence; inhibition, % at 10.9 µM; 290,000 tested, 0.56% active;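 active = inhibition above the mean of all tested compounds plus 3 SD, set per campaign, cut at about 35% in these data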;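 also: 0% = DMSO wells and 100% = thioflavine S control wells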
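Control set: DMSO versus 110 µM thioflavine S; Material: NS3 helicase fragment of HCV; Measured by: Cy5 fluorescence at 0 and 60 min, beacon hairpin quenching; Read-out basis: percent inhibition from t60/t0 fluorescence ratio; Times: reaction time 60 min, 25 °C; Repeats: single replicate; Compound dosing: single dose, 10.9 µM nominal final, DMSO 0.8% final.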
T cruzi repl: blocks replication of Trypanosoma cruzi. T. cruzi beta-gal in NIH3T3, luminescence, 90 h. inhibition, % (no concentration beside the values). 300,000 tested, 1.4% active. AID 1885;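 active = mean inhibition across valid replicates above about 55%, limit read from the data; inconclusive = mean below that limit but half or more replicates reach it; inactive = mean below it, under half of replicates reach it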;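 also: signal also drops with host cell toxicity which is not excluded here; 0% = plate median of DMSO wells and 100% = zero luminescence signal; higher percent means less beta-gal luminescence so fewer parasites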
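Assay system: NIH/3T3 host cells with β-galactosidase reporter T. cruzi; input: 5,000 host fibroblasts per well; compound: single 50 nL compound addition per well in DMSO; timing: ≥90 h infection period, 3 h prior cell attachment; measured by: GalScreen β-gal luminescence, detergent lysis, 60 min; evaluation: percent inhibition of parasite-derived β-gal signal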
FID counter: counter-screen for HCV NS3 helicase inhibitors: DNA intercalator displacement; inhibition, % at 7.9 µM; 290,000 tested, 0.17% active; DNA fluorescent intercalator displacement, fluorescence; in the data active = inhibition above about 37%;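 also: 0% = vehicle and 100% = reference compound; higher means more ethidium bromide displaced from hairpin DNA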
MEKK2wt confirm: raises or lowers MEK5 binding to wildtype human MEKK2, retest; 5,900 tested, 2.4% active; shares compounds with MEKK3 PB1 HTS; binding response (% of control), % at 10 µM; bead flow cytometry, Alexa488-MEK5 binding to MEKK2 WT; actives lie on both sides; in the data active = binding response below about 16% or above about 210%; inactive = in between
MEKK2mut confirm: signal of MEK5 binding to mutant human MEKK2, retest; bead flow cytometry, Alexa488-MEK5 binding to MEKK2 mutant; percent response, % at 10 µM; 5,900 tested, 2% active; AID 1893; shares compounds with MEKK3 PB1 HTS; in the data active = percent response mostly above about 71%, no sharp cut-off; inactive = mostly below about 38%;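 also: higher means compound restores mutant binding toward wildtype level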
MEKK3 confirm: confirmation of inhibitors of MEK5 binding to human MEKK3 | shares compounds with MEKK3 PB1 HTS | bead flow cytometry, Alexa488-MEK5 binding to MEKK3; active compounds read low | binding response (% of control), % at 10 µM | 5,900 tested, 1.8% active | AID 1894;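 active = binding response below 72% of control, or above a set upper limit, though filed actives all read lower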;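 also: 100% = DMSO only wells and 0% = binding blocked by excess unlabeled MEK5; lower values mean stronger disruption of MEK5 binding to MEKK3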
* = called active by the depositor; ? = inconclusive; nt = no result shown; + = active, no number; [ ] = remark or other dose.

SMILES	MEKK2 mut-MEK5	MEKK3 PB1 HTS	MEKK2wt PB1 HTS	HCV NS3 hel inh	T cruzi repl	FID counter	MEKK2wt confirm	MEKK2mut confirm	MEKK3 confirm
CN(C)CCNC(=O)c1c(NC(=O)c2ccccc2)sc2c1CCCC2	14.0	109.0	148.0*	-58.3	46.2	16.9	134.0	18.0	106.0
O=C(NC1CC1)C1CCCN1C(=O)NC1CCCCC1 (stereo unspecified)	1.0	102.0	106.0	4.3	-2.4	-1.0	nt	nt	nt
O=C(Cc1ccccc1)NNC(=O)c1ccccc1C(=O)O	0.0	97.0	103.0	-28.6	-1.8	-5.4	nt	nt	nt
Cc1cccc(NC(=O)CCC(=O)OCC(=O)c2ccc(Oc3ccc([N+](=O)[O-])cc3)cc2)c1	-1.0	68.0*[inhibitor]	94.0	-3.1	-11.7	2.6	103.0	8.0	107.0
O=C(CSc1ncn[nH]1)c1cc2ccccc2o1	+	173.0*	+	-13.7	4.5	4.4	90.0	-7.0	100.0
O=S(=O)(NCC1COc2ccccc2O1)c1ccc2ccccc2c1 (stereo unspecified)	-1.0	104.0	104.0	-17.0	-13.5	-14.7	nt	nt	nt
COC(CNC(=O)CCc1c(C)nc2c(-c3ccc(F)cc3)c(C)nn2c1C)OC	1.0	101.0	99.0	1.6	8.0	-17.1	nt	nt	nt
FC(F)(F)c1cccc(NC(=S)NCC(c2cccnc2)N2CCOCC2)c1 (stereo unspecified)	0.0	135.0*	101.0	-0.1	44.7	-6.1	102.0	-7.0	102.0
CCOC(=O)c1cccc(-n2c(-c3ccc(OC)cc3)nc3nc4ccccc4nc32)c1	0.0	134.0*	94.0	-5.0	30.0	-4.4	90.0	-4.0	100.0
Nc1ccc(NC(=O)NC2CCCCC2)cc1	-6.0	99.0	94.0	-8.3	1.6	7.2	nt	nt	nt
COc1cccc(C(C(=O)NC2CCCC2)N(C(=O)c2ccco2)c2ccc(-n3cnnn3)c(C)c2)c1OC (stereo unspecified)	-2.0	99.0	95.0	0.2	9.4	-33.7	nt	nt	nt
c1ccc(Cn2nnc3c(NCC4CCCO4)ncnc32)cc1 (stereo unspecified)	-8.0	61.0*[inhibitor]	65.0	-5.2	-8.8	-10.0	106.0	10.0	107.0
COc1ccc(/C=C2\Sc3ccc(C(=O)N4CCCC4)cc3N(C)C2=O)cc1OC	4.0	101.0	103.0	-10.1	6.1	-54.5	nt	nt	nt
Cc1cc2cc(CNC(=O)c3ccc4c(c3)OCO4)ccc2n1C	-19.0	65.0*[inhibitor]	-11.0*	-24.0	22.2	-23.8	102.0	4.0	101.0
CN(C)CCCNS(=O)(=O)c1cc(Cl)ccc1Cl	2.0	96.0	100.0	-2.5	-4.0	3.6	nt	nt	nt
CC(C)=N/N=C(/c1ccc([N+](=O)[O-])cc1)C12CN3CN(CN(C3)C1)C2	+	148.0*	nt	3.4	3.2	-14.1	100.0	-6.0	103.0
Cc1cc2cc(CNC(=O)c3cc4ccccc4o3)ccc2n1C	-9.0	45.0*[inhibitor]	nt	5.9	65.0*	-38.1	57.0	-19.0	75.0
Cc1cnc(CNC(=O)C2CCC(=O)N(CCc3ccc(Cl)cc3)C2)cn1 (stereo unspecified)	0.0	104.0	104.0	-1.3	-5.8	-6.7	nt	nt	nt
N#Cc1ccc(OCCN2CCc3ccccc3C2)cc1	nt	nt	nt	nt	2.3	nt	nt	nt	nt
CCCc1cc(=O)oc2cc(C)cc(OC(C)C(=O)NCCCn3ccnc3)c12 (stereo unspecified)	2.0	100.0	100.0	17.2	8.7	-5.8	nt	nt	nt
COc1ccc(CC(=O)N2N=C(C)CC2(O)c2cccnc2)cc1OC (stereo unspecified)	-1.0	128.0*	100.0	-8.4	-7.7	-10.1	103.0	-4.0	103.0
Cc1cc2ccccc2n1CCNC(=O)c1cccs1	-36.0	34.0*[inhibitor]	9.0*[inhibitor]	-0.8	30.8	-11.2	26.0	-27.0	70.0*
CCOc1cc(NC(=S)NCC2CCCO2)c(OCC)cc1NC(=O)c1ccc(OC)cc1 (stereo unspecified)	1.0	130.0*	106.0	-4.5	19.0	0.7	96.0	-1.0	103.0
O=C(O)c1cccc(NC(=S)NC(NC(=O)c2ccccc2[N+](=O)[O-])C(Cl)(Cl)Cl)c1 (stereo unspecified)	2.0	103.0	101.0	-0.7	-11.4	-10.6	nt	nt	nt
Cc1cccc(C)c1OCCOCCN1CCN(C)CC1	6.0	105.0	145.0*	-9.4	35.6	1.1	121.0	16.0	102.0
SMILES	MEKK2 mut-MEK5	MEKK3 PB1 HTS	MEKK2wt PB1 HTS	HCV NS3 hel inh	T cruzi repl	FID counter	MEKK2wt confirm	MEKK2mut confirm	MEKK3 confirm
COc1cccc2sc(=NC(=O)CCS(=O)(=O)c3ccc(C)cc3)n(C)c12	nt	nt	nt	nt	22.4	nt	nt	nt	nt
Cc1ccc(-c2nc(Nc3cccc(O)c3)c3ccccc3n2)cc1	1.0	107.0	108.0	-24.9	0.5	12.2	nt	nt	nt
CCN(CC(=O)Nc1ccc2c(c1)OCCO2)C(=O)COc1ccc(C)cc1	1.0	101.0	105.0	-5.1	3.9	-24.0	nt	nt	nt
O=C(Nc1ccc(F)cc1)c1ccc(CSc2ccccc2)o1	0.0	145.0*	107.0	-10.4	-28.9	-14.4	106.0	2.0	105.0
Cc1ccccc1-n1nc(CSc2nc3ccccc3[nH]2)c(-c2ccccc2)c1N	18.0	106.0	112.0	-15.6	10.8	-19.2	nt	nt	nt
CN(C)CCN(C(=O)c1ccc(C(=O)c2ccccc2)cc1)c1nc2cc3c(cc2s1)OCCO3	4.0	100.0	123.0	-32.3	37.8	16.3	nt	nt	nt
COc1ccc(-c2ccnc3nc(Sc4ncc(C(F)(F)F)cc4Cl)nn23)cc1	3.0	98.0	94.0	-4.2	37.2	-3.3	nt	nt	nt
O=C(Nc1ccnn1C1CCN(C/C=C/c2ccccc2)CC1)c1ccccc1	10.0	104.0	119.0	-29.9	20.4	9.2	nt	nt	nt
Cc1ccc(-n2c(-c3ccccc3)c[n+]3c2CCc2ccccc2-3)c(C)c1	0.0	107.0	103.0	-22.2	nt	7.2	nt	nt	nt
COc1ccc(Cl)cc1N1C(=NC(=O)C2CCCCC2)SC2CS(=O)(=O)CC21 (stereo unspecified)	-3.0	98.0	101.0	-12.5	8.7	-32.5	nt	nt	nt
Clc1ccc(OCCOCCOc2cccc3cccnc23)c(Br)c1	1.0	137.0*	109.0	-11.3	0.2	-14.8	111.0	16.0	114.0
O=C(NC1C2CC3CC(C2)CC1C3)C1CCCCC1 (stereo unspecified)	-1.0	98.0	99.0	-0.3	-2.9	-14.8	nt	nt	nt

Screens: PubChem BioAssay, several laboratories
